The text below walks through data of ChEMBL document CHEMBL1128460, “Design, synthesis, and structure-activity relationships of a new series of alpha-adrenergic agonists: spiro[(1,3-diazacyclopent-1-ene)-5,2'-(1',2',3',4'- tetrahydronaphthalene)]” (J Med Chem, 1995).

For test [1], the species on record is Canis familiaris. Kind of test: Effective concentration for the agonist in the isolated blood vessel using in vitro femoral artery. The class given is functional. The conditions noted are these: Canis lupus familiaris. Summed up: (§1)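 Vessel segments from mongrel dogs (15–25 kg) anesthetized with pentobarbital (30 mg/kg iv), mounted for isometric tension in physiological saline. Equilibrated 90 min with bath changes every 30 min, rauwolscine (10^-7 M) present throughout. Primed with KCl (100 mM), then phenylephrine (1 µM). Agonist concentration–response curves run at half-log steps, giving EC50 (µM) and Emax as % of phenylephrine maximum; mean ±SD.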

The target in test [2] is T1, Alpha-2A adrenergic receptor (Homo sapiens, UniProt P08913).
T1 sequence (P08913 whole entry): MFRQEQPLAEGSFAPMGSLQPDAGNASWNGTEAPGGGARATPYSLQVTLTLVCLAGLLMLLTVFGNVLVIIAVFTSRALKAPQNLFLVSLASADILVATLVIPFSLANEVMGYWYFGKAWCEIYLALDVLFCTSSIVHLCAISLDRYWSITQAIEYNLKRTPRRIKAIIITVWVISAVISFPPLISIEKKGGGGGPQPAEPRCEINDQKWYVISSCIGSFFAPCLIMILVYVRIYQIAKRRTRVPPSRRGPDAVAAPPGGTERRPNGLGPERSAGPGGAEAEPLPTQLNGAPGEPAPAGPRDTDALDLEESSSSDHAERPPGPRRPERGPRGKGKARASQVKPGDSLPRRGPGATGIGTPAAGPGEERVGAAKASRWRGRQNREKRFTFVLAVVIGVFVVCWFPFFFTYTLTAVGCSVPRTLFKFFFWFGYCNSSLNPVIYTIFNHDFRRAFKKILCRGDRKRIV
Kind of test: Binding affinity towards Alpha-2A adrenergic receptor in human platelets using [3H]RX-821002 as radioligand. The method, boiled down: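 Human platelet membranes with [3H]RX821002 (1.5 nM), nonspecific binding with phentolamine (10 µM). Displacement at nine concentrations spanning 3 orders of magnitude, IC50 by log-probit analysis, converted to Ki using Scatchard Kd. ≥3 independent duplicate experiments.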

Test [3] concerns the target T2, Adrenergic receptor alpha-1 (Rattus norvegicus, UniProt P15823+P23944+P43140).
T2 sequence (P15823 whole entry): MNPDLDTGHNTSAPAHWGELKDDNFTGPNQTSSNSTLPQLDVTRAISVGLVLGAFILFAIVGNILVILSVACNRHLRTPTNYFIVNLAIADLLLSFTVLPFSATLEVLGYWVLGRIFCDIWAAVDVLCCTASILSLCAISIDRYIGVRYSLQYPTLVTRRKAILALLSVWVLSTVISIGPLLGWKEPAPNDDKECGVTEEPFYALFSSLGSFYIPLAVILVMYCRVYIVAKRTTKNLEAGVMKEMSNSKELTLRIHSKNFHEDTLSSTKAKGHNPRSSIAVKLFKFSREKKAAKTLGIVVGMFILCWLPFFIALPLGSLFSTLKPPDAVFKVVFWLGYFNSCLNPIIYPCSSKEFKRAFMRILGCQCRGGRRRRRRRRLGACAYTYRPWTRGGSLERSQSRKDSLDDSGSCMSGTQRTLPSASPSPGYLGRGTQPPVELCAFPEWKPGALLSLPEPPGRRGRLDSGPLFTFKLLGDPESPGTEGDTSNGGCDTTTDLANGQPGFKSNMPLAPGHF
T2 sequence (P23944 whole entry): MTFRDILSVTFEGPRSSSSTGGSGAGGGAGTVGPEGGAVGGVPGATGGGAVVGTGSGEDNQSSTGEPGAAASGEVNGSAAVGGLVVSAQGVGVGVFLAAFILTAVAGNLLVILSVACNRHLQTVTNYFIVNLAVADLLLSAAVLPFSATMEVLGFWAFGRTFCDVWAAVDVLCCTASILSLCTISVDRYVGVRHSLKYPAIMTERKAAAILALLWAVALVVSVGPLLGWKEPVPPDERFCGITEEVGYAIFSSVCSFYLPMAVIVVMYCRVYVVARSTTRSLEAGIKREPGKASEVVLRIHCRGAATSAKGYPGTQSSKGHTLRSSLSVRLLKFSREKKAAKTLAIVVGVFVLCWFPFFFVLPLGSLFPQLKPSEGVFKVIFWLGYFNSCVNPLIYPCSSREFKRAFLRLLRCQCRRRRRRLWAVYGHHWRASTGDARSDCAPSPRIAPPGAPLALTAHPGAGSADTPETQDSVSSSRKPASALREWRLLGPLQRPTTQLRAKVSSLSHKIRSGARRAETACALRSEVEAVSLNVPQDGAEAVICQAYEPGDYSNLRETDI
T2 sequence (P43140 whole entry): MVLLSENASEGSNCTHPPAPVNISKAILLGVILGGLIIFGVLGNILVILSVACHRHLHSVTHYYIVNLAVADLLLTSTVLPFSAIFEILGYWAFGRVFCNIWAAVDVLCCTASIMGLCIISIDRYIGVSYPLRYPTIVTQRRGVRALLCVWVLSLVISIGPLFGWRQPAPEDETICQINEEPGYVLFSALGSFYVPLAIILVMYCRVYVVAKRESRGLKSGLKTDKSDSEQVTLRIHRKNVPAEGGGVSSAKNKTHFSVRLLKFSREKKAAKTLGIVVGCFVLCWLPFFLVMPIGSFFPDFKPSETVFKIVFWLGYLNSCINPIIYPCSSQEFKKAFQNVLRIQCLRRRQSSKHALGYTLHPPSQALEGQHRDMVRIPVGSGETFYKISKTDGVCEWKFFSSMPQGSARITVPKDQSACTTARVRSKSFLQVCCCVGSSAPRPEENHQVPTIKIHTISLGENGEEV
The test can be described thus: Displacement of [3H]prazosin from rat cortex Alpha-1 adrenergic receptor. Summed up: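 Rat cortex membranes labelled with [3H]prazosin (0.3 nM), nonspecific binding with prazosin (10 µM). Nine drug concentrations spanning 3 log units, IC50 by log-probit analysis. Ki by Cheng–Prusoff using Kd from Scatchard saturation. At least three independent experiments in duplicate.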
A general note: In a radioligand displacement assay an active substance lowers the binding of a labelled ligand.

The species named for test [4] is Canis familiaris. Kind of test: Effective concentration for the agonist in the isolated blood vessel using in vitro saphenous vein. The conditions noted are these: Canis lupus familiaris. The test is classed as functional. Summed up: as §1
For test [5], the species on record is Canis familiaris. The test can be described thus: Maximal contractile response obtained with the agonist (expressed as a percentage of the maximal contraction to phenylephrine in the dog femoral artery). The class given is functional, Canis lupus familiaris. The method, boiled down: as §1
A short description of test [6]: Ratio of C20 (pithed rat) to that of EC50 (saphenous vein). The class given is functional.
The species named for test [7] is Canis familiaris. The test can be described thus: Maximal contractile response obtained with the agonist (expressed as a percentage of the maximal contraction to phenylephrine in the dog saphenous vein). The class given is functional, Canis lupus familiaris. The method, boiled down: as §1
Test [8] concerns the target T3, Adrenergic receptor alpha (Rattus norvegicus) (UniProt P15823+P23944+P43140+P22086+P19328+P22909). The test can be described thus: Alpha adrenergic activity was evaluated as concentration (iv) which increases the arterial pressure by 20 mmHg in the pithed rat. The settings on record: Artery. The class given is functional, organism-based.
Test [9] addresses T3, Adrenergic receptor alpha (Rattus norvegicus). The test can be described thus: Alpha adrenergic activity was evaluated as maximal pressure response caused by agonist, expressed in mmHg (the maximum obtained with phenylephrine is 150 mmHg). The test is classed as functional.
The target in test [10] is T4, Alpha-2B adrenergic receptor (Rattus norvegicus, UniProt P19328).
T4 sequence (P19328 whole entry): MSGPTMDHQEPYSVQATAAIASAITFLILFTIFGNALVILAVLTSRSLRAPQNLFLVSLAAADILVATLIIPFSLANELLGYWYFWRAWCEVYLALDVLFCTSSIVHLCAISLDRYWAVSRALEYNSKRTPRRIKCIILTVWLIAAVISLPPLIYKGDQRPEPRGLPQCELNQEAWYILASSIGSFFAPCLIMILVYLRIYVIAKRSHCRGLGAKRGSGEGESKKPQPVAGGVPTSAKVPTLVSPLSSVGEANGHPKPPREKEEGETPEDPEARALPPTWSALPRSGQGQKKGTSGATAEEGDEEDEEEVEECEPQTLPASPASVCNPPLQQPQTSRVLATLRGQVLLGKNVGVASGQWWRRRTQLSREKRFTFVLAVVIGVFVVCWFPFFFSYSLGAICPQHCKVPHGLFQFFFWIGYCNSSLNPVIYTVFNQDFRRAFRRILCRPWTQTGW
Kind of test: Binding affinity towards Alpha-2B adrenergic receptor in neonatal rat lung using [3H]-RX-821002 as radioligand. Summed up:
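Neonatal rat lung membranes with [3H]RX821002 (0.5 nM), nonspecific binding with phentolamine (10 µM). Nine concentrations over 3 log units, IC50 by log-probit, Ki by Cheng–Prusoff with Scatchard-derived Kd. ≥3 independent experiments in duplicate.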

The nature of test [11]: ratio of C20 obtained in the absence or presence of [C20 (1 mg of yohimbine.) / C20 (control)]. The class given is functional. Summed up:
(§2)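 Pithed rat arterial pressure assay with tertatolol (100 mg/kg) pretreatment, then yohimbine (1 mg/kg) 10 min later. Cumulative iv agonist doses given at 20 s intervals after a further 10 min, C20 (+20 mmHg dose) obtained. Ratio expressed as C20(yohimbine)/C20(control); 3–6 determinations.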

A short description of test [12]: ratio of C20 obtained in the absence or presence of [C20 ( 0.1 mg of prazosin ) / C20 (control)]. The class given is functional. Summed up: (§3)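 Pithed rats pretreated with tertatolol (100 mg/kg), then 10 min later with prazosin (100 µg/kg). Cumulative iv agonist doses given another 10 min later at 20 s intervals. Arterial pressure recorded, C20 (dose giving +20 mmHg) determined. Ratio calculated as C20(prazosin)/C20(control); 3–6 determinations.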

A short description of test [13]: Ratio of C20 (pithed rat) to that of EC50(saphenous vein). The class given is functional.
A short description of test [14]: Ratio of C20 obtained in the absence or presence of [C20 (1 mg of yohimbine.) / C20 (control)]. The class given is functional. Summed up: as §2
Test [15] is described as follows: Ratio of C20 obtained in the absence or presence of [C20 ( 0.1 mg of prazosin ) / C20 (control)]. The class given is functional. The method, boiled down:
as §3

Each structure is given as a SMILES string. pEC50, pKi: −log10 of the molar value.

Consider `Cc1ccc2c(c1)CC1(CC2)CN=CN1` (centres undefined), for which the negative-log EC50 (pEC50) (commonly −log10 of the EC50, conventionally taken in molar units) was 4.13 in the test listed under Canis familiaris [1] and 6.59 in the test filed under Canis familiaris [4]. The pKi (usually the negative decadic logarithm of the Ki, by convention in mol/L) was 8.15 in test [2] and 7.30 in [10]. Further, the Ki (as a rule, a measure of affinity in units of concentration, obtained from inhibition or displacement) in test [3] was 1 µM. The Emax in the test listed under Canis familiaris [5] was determined as 5; in the test filed under Canis familiaris [7] it was 64. Further, the Ratio in test [6] was 31. In test [8], this compound showed a C20 of 8 µg/kg. Besides, the Max in test [9] was found to be 111 mmHg.

On to `C1=NCC2(CCc3ccccc3C2)N1` (centres undefined), for which the pEC50 was 5.12 in the test listed under Canis familiaris [1] and 5.89 in the test filed under Canis familiaris [4]. For the same compound, the pKi is 7.47 in [2] and 6.56 in [10]. This compound had a Ki in [3] of 14.4 µM. The Emax in the test listed under Canis familiaris [5] amounted to 19; in the test filed under Canis familiaris [7], 99. The Ratio in [11] was determined as 5.3; in test [12] it was 2. For the same compound, in test [8], the C20 turned out to be 4 µg/kg. In addition, the Max in [9] stood at 120 mmHg.

`C1=NCC2(CCc3cc4c(cc3C2)CCC4)N1` (centres undefined) had a pEC50 in the test listed under Canis familiaris [4] of 7.15. For the same compound, the Emax in the test listed under Canis familiaris [5] turned out to be 0; in the test listed under Canis familiaris [7], 17. Moreover, the Ratio in [11] was determined as 5; in [13], 1057; in test [12], 1.1. In test [8], this compound registered a C20 of 74 µg/kg. Besides, the Max in test [9] worked out at 68 mmHg.

Take `CN1C=NCC12CCc1ccccc1C2` (centres undefined): the Emax in the test listed under Canis familiaris [5] and in the test listed under Canis familiaris [7] was 0 in each case. Further, the Ratio in test [11] was 1.9; in test [12], 1.55. The C20 in test [8] amounted to 675 µg/kg. The compound further displayed a Max in test [9] of 73 mmHg.

As for `CC1=NCC2(CCc3ccccc3C2)N1C` (centres undefined), the Emax in the test listed under Canis familiaris [5] and in the test filed under Canis familiaris [7] was 0 each time. In addition, the Ratio in test [11] is 1.1; in [12] it was 1. Further, in test [8], the C20 amounted to 1060 µg/kg. In test [9], the Max is 73 mmHg.

The compound `COc1ccc2c(c1)CC1(CC2)CN=CN1` (centres undefined) came in with a Ki in [3] of 16 µM. Further, the Ratio in [14] came out at 6.9; in [15], 3.9; in [6] it was 0.21. The pEC50 in the test filed under Canis familiaris [4] was 5.15. Besides, the Emax stood at 0 in the test filed under Canis familiaris [5] and 49 in the test listed under Canis familiaris [7]. The C20 in test [8] is 1.5 µg/kg. For the same compound, the Max in test [9] stood at 106 mmHg.

The compound `COc1ccc2c(c1)CCC1(CN=CN1)C2` (centres undefined) gave a Ki in test [3] of 29.4 µM. Besides, the values for the Ratio in [14], in test [15] and in test [6] were 1.5, 2.6 and 4.77, respectively. Also, the pEC50 in the test filed under Canis familiaris [4] was 5.06. Moreover, the results for the Emax in the test listed under Canis familiaris [5] and in the test listed under Canis familiaris [7] were 3 and 60, respectively. In [8], this compound returned a C20 of 42 µg/kg. The Max in [9] came to 105 mmHg.
